Laboratory results published in publication PMC6543826 (Bioorganic chemistry, 2018).
Values joined by “and” are separate entries in the source; they are usually repeats but may differ in a detail not shown here. Identical values can stand only once. Like-named read-outs stand apart in the source and are kept apart here.

Key:
K-562 = assay: cells; format: cell-based; settings: K-562, 10^−5 M, 48 h
MOLT-4 = assay: cells; format: cell-based; settings: MOLT-4, 10^−5 M, 48 h
RPMI-8226 = assay: cells; format: cell-based; settings: RPMI-8226, 10^−5 M, 48 h
SR = assay: cells; format: cell-based; settings: 10^−5 M, 48 h
A549/ATCC = assay: cells; format: cell-based; settings: A549/ATCC, 10^−5 M, 48 h
HOP-62 = assay: cells; format: cell-based; settings: HOP-62, 10^−5 M, 48 h
NCI-H226 = assay: cells; format: cell-based; settings: NCI-H226, 10^−5 M, 48 h
NCI-H23 = assay: cells; format: cell-based; settings: NCI-H23, 10^−5 M, 48 h
NCI-H460 = assay: cells; format: cell-based; settings: NCI-H460, 10^−5 M, 48 h
HCT-15 = assay: cells; format: cell-based; settings: HCT-15, 10^−5 M, 48 h
HT29 = assay: cells; format: cell-based; settings: HT29, 10^−5 M, 48 h
SF-268 = assay: cells; format: cell-based; settings: SF-268, 10^−5 M, 48 h
SF-539 = assay: cells; format: cell-based; settings: SF-539, 10^−5 M, 48 h
SNB-75 = assay: cells; format: cell-based; settings: SNB-75, 10^−5 M, 48 h
U251 = assay: cells; format: cell-based; settings: U251, 10^−5 M, 48 h
LOX IMVI = assay: cells; format: cell-based; settings: 10^−5 M, 48 h
MALME-3M = assay: cells; format: cell-based; settings: MALME-3M, 10^−5 M, 48 h
MDA-MB-435 = assay: cells; format: cell-based; settings: MDA-MB-435, 10^−5 M, 48 h
SK-MEL-2 = assay: cells; format: cell-based; settings: SK-MEL-2, 10^−5 M, 48 h
UACC-62 = assay: cells; format: cell-based; settings: UACC-62, 10^−5 M, 48 h
IGROV1 = assay: cells; format: cell-based; settings: IGROV1, 10^−5 M, 48 h
OVCAR-5 = assay: cells; format: cell-based; settings: OVCAR-5, 10^−5 M, 48 h
SK-OV-3 = assay: cells; format: cell-based; settings: SK-OV-3, 10^−5 M, 48 h
RXF 393 = assay: cells; format: cell-based; settings: RXF 393, 10^−5 M, 48 h
SN12C = assay: cells; format: cell-based; settings: 10^−5 M, 48 h
UO-31 = assay: cells; format: cell-based; settings: UO-31, 10^−5 M, 48 h
PC-3 = assay: cells; format: cell-based; settings: PC-3, 10^−5 M, 48 h
BT-549 = assay: cells; format: cell-based; settings: BT-549, 10^−5 M, 48 h
T-47D = assay: cells; format: cell-based; settings: T-47D, 10^−5 M, 48 h
MDA-MB-468 = assay: cells; format: cell-based; settings: MDA-MB-468, 10^−5 M, 48 h
ERK1 = ERK1 (Homo sapiens, UniProt P27361); assay: in vitro radioactive kinase assay, Ets-1 phosphorylation by ERK1; format: biochemical
Chain of ERK1 (P27361 whole entry, species assumed): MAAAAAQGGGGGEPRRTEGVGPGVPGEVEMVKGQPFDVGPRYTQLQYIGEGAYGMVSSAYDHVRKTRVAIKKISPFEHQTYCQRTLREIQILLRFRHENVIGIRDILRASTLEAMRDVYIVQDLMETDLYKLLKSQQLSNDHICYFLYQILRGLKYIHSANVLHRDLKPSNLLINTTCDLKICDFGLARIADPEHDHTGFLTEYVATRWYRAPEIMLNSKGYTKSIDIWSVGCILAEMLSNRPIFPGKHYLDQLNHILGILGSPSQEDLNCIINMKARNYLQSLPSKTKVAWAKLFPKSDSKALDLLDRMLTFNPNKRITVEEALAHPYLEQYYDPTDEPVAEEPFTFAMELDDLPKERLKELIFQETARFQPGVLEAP
Method in brief: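 Radiometric assay at 28–30 °C in 25 mM HEPES pH 7.5, 50 mM KCl, 0.1 mM EDTA/EGTA, 2 mM DTT, 11 mM MgCl2, 10 μg mL−1 BSA and 5% DMSO (final). 2 nM activated ERK1 was used with 10 μM His-Ets-1 (1–138). Reactions were started with [γ-32P]ATP (10 or 100 μM). IC50 came from fitting rate versus inhibitor concentration to a hyperbolic decay equation.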

ERK2 = ERK2 (Rattus norvegicus, UniProt P63086); assay: in vitro radioactive kinase assay, Ets-1 phosphorylation by ERK2; format: biochemical; settings: for effect of excess Ets-1 (100 μM) on inhibition of ERK2: 5 μM inhibitor, 100 μM vs 10 μM Ets-1, 100 μM ATP
Chain of ERK2 (P63086 whole entry): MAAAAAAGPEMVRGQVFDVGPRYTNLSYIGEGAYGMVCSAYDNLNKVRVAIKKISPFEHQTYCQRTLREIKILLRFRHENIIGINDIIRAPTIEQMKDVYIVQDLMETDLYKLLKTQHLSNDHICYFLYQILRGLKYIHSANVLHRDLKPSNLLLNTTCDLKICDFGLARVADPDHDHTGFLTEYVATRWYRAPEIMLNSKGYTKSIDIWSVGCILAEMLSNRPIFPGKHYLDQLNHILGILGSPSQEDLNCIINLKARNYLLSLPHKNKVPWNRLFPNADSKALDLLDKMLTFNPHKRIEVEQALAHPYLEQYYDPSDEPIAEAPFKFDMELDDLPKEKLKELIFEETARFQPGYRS
Method in brief: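 Activated rat ERK2 (2 nM) was tested with His-Ets-1 (1–138) at 28–30 °C in HEPES pH 7.5 buffer with 11 mM MgCl2, BSA and 5% DMSO. Reactions were started with [γ-32P]ATP (10 or 100 μM).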

JNK2 = JNK2 (Homo sapiens, UniProt P45984); assay: in vitro kinase assay, GST-c-Jun; format: biochemical
Chain of JNK2 (P45984 whole entry): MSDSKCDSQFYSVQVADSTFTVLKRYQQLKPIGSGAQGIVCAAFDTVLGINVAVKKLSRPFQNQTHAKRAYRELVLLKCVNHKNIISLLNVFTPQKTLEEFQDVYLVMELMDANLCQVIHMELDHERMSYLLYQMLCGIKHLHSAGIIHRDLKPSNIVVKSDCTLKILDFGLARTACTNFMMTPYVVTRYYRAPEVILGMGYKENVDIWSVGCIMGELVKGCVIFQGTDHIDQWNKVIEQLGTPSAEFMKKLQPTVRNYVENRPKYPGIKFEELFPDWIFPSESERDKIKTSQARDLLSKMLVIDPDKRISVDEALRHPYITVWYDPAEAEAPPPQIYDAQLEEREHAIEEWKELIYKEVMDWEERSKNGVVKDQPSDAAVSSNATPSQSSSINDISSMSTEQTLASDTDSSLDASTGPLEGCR

[1] = ERK1 IC50, 100 μM ATP, 10 μM Ets-1
[2] = ERK2 IC50, 100 μM ATP, 10 μM Ets-1
[3] = ERK2 IC50 at 100 μM ATP /10mM Ets-1, Table 4, 100 μM ATP /10mM Ets-1

| SMILES | Growth percent (G%) (K-562) [%] | Growth percent (G%) (MOLT-4) [%] | Growth percent (G%) (RPMI-8226) [%] | Growth percent (G%) (SR) [%] | Growth percent (G%) (A549/ATCC) [%] | Growth percent (G%) (HOP-62) [%] | Growth percent (G%) (NCI-H226) [%] | Growth percent (G%) (NCI-H23) [%] | Growth percent (G%) (NCI-H460) [%] | Growth percent (G%) (HCT-15) [%] | Growth percent (G%) (HT29) [%] | Growth percent (G%) (SF-268) [%] | Growth percent (G%) (SF-539) [%] | Growth percent (G%) (SNB-75) [%] | Growth percent (G%) (U251) [%] | Growth percent (G%) (LOX IMVI) [%] | Growth percent (G%) (MALME-3M) [%] | Growth percent (G%) (MDA-MB-435) [%] | Growth percent (G%) (SK-MEL-2) [%] | Growth percent (G%) (UACC-62) [%] | further results |
| --- | --- | --- | --- | --- | --- | --- | --- | --- | --- | --- | --- | --- | --- | --- | --- | --- | --- | --- | --- | --- | --- |
| O=C1C(Cl)=C(c2c(O)c3c(=O)n(-c4ccccc4)c4ccccc4c3oc2=O)C(=O)c2ccccc21 [compound 6, 3-(3-Chloro-1,4-dioxo-1,4-dihydronaphthalen-2-yl)-4-hydroxy-6-phenyl-2H-pyrano[3,2-c]quinoline-2,5(6H)-dione] | 26.84 | 16.13 | 19.65 | 11.44 | 37.73 | 36.07 | 86.30 | 38.22 | 33.57 | 66.56 | 84.18 | 34.32 | −5.45 | 31.77 | 21.15 | 42.99 | 42.00 | 87.80 | 23.06 | 13.17 | Growth percent (G%) (IGROV1): 71.85%; Growth percent (G%) (OVCAR-5): 88.70%; Growth percent (G%) (SK-OV-3): 67.28%; Growth percent (G%) (RXF 393): 69.20%; Growth percent (G%) (SN12C): −14.11%; Growth percent (G%) (UO-31): 64.18%; Growth percent (G%) (PC-3): 49.16%; Growth percent (G%) (BT-549): 12.26%; Growth percent (G%) (T-47D): 4.47%; Growth percent (G%) (MDA-MB-468): −27.29%; IC50 (ERK1; [1]): 0.19 ± 0.01 µM; effect of excess Ets-1 (100 μM) on inhibition of ERK2 (ERK2): did not rescue; IC50 (ERK2; ERK2 IC50, 10 μM ATP): 0.09 µM and 0.086 µM; IC50 (ERK2; [2]): ~0.16 µM and 0.16 µM; IC50 (ERK2; [3]): 0.16 ± 0.02 µM; IC50 (JNK2): 4.2 ± 0.9 µM; ability to inhibit JNK2 (in words) (JNK2): little tendency to inhibit |
| Cn1c(=O)c2c(=O)c3c4c(oc3oc2c2ccccc21)C(=O)c1ccccc1C4=O [5a, 5-Methyl-5H-naphthalen[2″,3″:4′,5′]furo[3′,2′:4′,5,6]pyrano [3,2-c]quinoline-6,7,8,13-tetraone] | 89.61 | 87.37 | 100.23 | 92.01 | 85.17 | 80.81 | 88.55 | 86.15 | 108.09 | 94.13 | 96.96 | 101.09 | 93.83 | 101.36 | 104.35 | 95.89 | 113.29 | 105.3 | 86.85 | 93.45 | Growth percent (G%) (IGROV1): 65.92%; Growth percent (G%) (OVCAR-5): 102.02%; Growth percent (G%) (SK-OV-3): 95.03%; Growth percent (G%) (RXF 393): 87.68%; Growth percent (G%) (SN12C): 125.68%; Growth percent (G%) (UO-31): 137.02%; Growth percent (G%) (PC-3): 79.23%; Growth percent (G%) (BT-549): 104.21%; Growth percent (G%) (T-47D): 83.56%; Growth percent (G%) (MDA-MB-468): 64.82%; IC50 (ERK1; read-out: ERK1 IC50, 100 μM ATP, 10 μM Ets-1): 95 ± 10.9 µM; IC50 (ERK1; read-out: IC50 towards inhibiting ERK, ERK isoform not given): ≥ 100 µM; IC50 (ERK2; read-out: ERK2 IC50, 100 μM ATP, 10 μM Ets-1): 108 ± 12.2 µM; IC50 (ERK2; read-out: ERK2 IC50 at 100 μM ATP /10mM Ets-1, Table 4, 100 μM ATP /10mM Ets-1): > 100 µM; ability to inhibit JNK2 (in words) (JNK2): did not show any ability to inhibit; IC50 (JNK2; read-out: JNK2 IC50, 2 μM GST-c-Jun (1–221)): > 200 µM |
| O=C1c2ccccc2C(=O)c2c1oc1c2c(=O)[nH]c2ccccc21 [3a, Naphtho[2′,3′:4,5]furo[3,2-c]quinoline-6,7,12(5H)-trione] | 55.20 | 5.55 | 62.72 | 43.80 | 97.18 | 118.63 | 78.47 | 65.95 | 68.27 | 44.70 | 102.52 | 91.30 | 90.30 | 112.98 | 79.04 | 56.12 | 124.29 | 83.72 | 76.92 | 88.73 | Growth percent (G%) (IGROV1): 55.11%; Growth percent (G%) (OVCAR-5): 102.37%; Growth percent (G%) (SK-OV-3): 104.46%; Growth percent (G%) (RXF 393): 97.24%; Growth percent (G%) (SN12C): 70.40%; Growth percent (G%) (UO-31): 60.44%; Growth percent (G%) (PC-3): 65.49%; Growth percent (G%) (BT-549): 73.94%; Growth percent (G%) (T-47D): 22.52%; Growth percent (G%) (MDA-MB-468): −8.43%; IC50 (ERK1; [1]): 9.12 ± 1.1 µM; IC50 (ERK1; IC50 towards inhibiting ERK, ERK isoform not given): ~9 µM; effect of excess Ets-1 (100 μM) on inhibition of ERK2 (ERK2): did not rescue; IC50 (ERK2; [2]): 10.2 ± 1.2 µM; IC50 (ERK2; [3]): 10.2 ± 1.2 µM; IC50 (JNK2): > 200 µM; ability to inhibit JNK2 (in words) (JNK2): did not show any ability to inhibit |
